# Test results as given in ChEMBL document CHEMBL3352067, “1,8-Naphthyridines IX. Potent anti-inflammatory and/or analgesic activity of a new group of substituted 5-amino[1,2,4]triazolo[4,3-a][1,8]naphthyridine-6-carboxamides, of some their Mannich base derivatives and of one novel substituted …” (Eur J Med Chem, 2014).
# The source made the active and inactive calls. The calls are words filed in the database; no cut-off is given here.
# Experiments:
# Rattus norvegicus [1] = experiment: Antiinflammatory activity in Wistar rat assessed as inhibition of carrageenan-induced paw oedema at 100 mg/kg, po administered 1 hr prior to carrageenan challenge; type: functional
# Procedure, shortened: (§1)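 Wistar rats (250–300 g, either sex), fasted overnight, dosed by oral gavage with compound suspended in 0.5% methylcellulose; controls got vehicle. Groups of 8–10. 1 h later 0.1 mL 1% carrageenan injected subcutaneously into hind paw plantar surface; paw volume measured by plethysmometer immediately and 3 h later. Inhibition calculated from swelling difference versus controls (control = 100).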
# Mus musculus [2] = experiment: Antinociceptive activity in Swiss mouse assessed as inhibition of acetic acid-induced writhing at 100 mg/kg, po administered 1 hr prior to acetic acid challenge measured for 30 mins; type: functional
# Procedure, shortened: (§2)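 Swiss mice (25–35 g, either sex), fasted overnight, given compound orally in 0.5% methylcellulose; controls received vehicle; groups of 8–10. Writhes, scored as complete extension of either hind limb, counted over 30 min after injection of the noxious agent. Percent inhibition derived from the difference in writhing between treated and control groups.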
# [3] = Antiplatelet activity in guinea pig platelet rich plasma assessed as inhibition of ADP-induced aggregation by aggregometry; type: functional, cell-free; conditions: Cavia porcellus
# Procedure, shortened: (§3)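 Guinea pig blood drawn by cardiac puncture into 3.8% citrate (1:9). PRP obtained by spinning at 180 g for 15 min, PPP at 2000 g for 10 min. PRP preincubated 5 min at 37 °C with compound or DMSO (≤0.5% final), then aggregation triggered by U46619, ADP or arachidonic acid. Born turbidimetry at 37 °C with stirring; percent inhibition versus control; tested within 3 h.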
# [4] = Antiplatelet activity in guinea pig platelet rich plasma assessed as inhibition of arachidonic acid-induced aggregation by aggregometry; type: functional, cell-free; conditions: Cavia porcellus; procedure, shortened: as §3
# [5] = Antiplatelet activity in guinea pig platelet rich plasma assessed as inhibition of U46619-induced aggregation by aggregometry; type: functional, cell-free; conditions: Cavia porcellus; procedure, shortened: as §3
# Rattus norvegicus [6] = experiment: Antiinflammatory activity in Wistar rat assessed as inhibition of carrageenan-induced paw oedema at 25 mg/kg, po administered 1 hr prior to carrageenan challenge; type: functional; procedure, shortened: as §1
# Rattus norvegicus [7] = experiment: Antiinflammatory activity in Wistar rat assessed as inhibition of carrageenan-induced paw oedema at 6.25 mg/kg, po administered 1 hr prior to carrageenan challenge; type: functional; procedure, shortened: as §1
# Mus musculus [8] = experiment: Antinociceptive activity in Swiss mouse assessed as inhibition of acetic acid-induced writhing at 50 mg/kg, po administered 1 hr prior to acetic acid challenge measured for 30 mins; type: functional; procedure, shortened: as §2
# Rattus norvegicus [9] = experiment: Antiinflammatory activity in Wistar rat assessed as inhibition of carrageenan-induced paw oedema at 50 mg/kg, po administered 1 hr prior to carrageenan challenge; type: functional; procedure, shortened: as §1
# Rattus norvegicus [10] = experiment: Antiinflammatory activity in Wistar rat assessed as inhibition of carrageenan-induced paw oedema at 12.5 mg/kg, po administered 1 hr prior to carrageenan challenge; type: functional; procedure, shortened: as §1
# Rattus norvegicus [11] = experiment: Acute gastrolesivity in Wistar rat assessed as stomach lesions at 100 mg/kg, po measured after 5 hrs; type: toxicity, organism-based; design: dose 100 mg/kg, route oral; conditions: in vivo
# Procedure, shortened: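 Wistar rats (250-300 g, either sex), fasted overnight, dosed by oral gavage in 0.5% methylcellulose (1 mL 100 g^-1); groups of 8-10. Stomachs excised 5 h post-dose, fixed with 2% formalin, opened along greater curvature, examined by stereomicroscope by blinded observer. Read-out: number of rats with gastric damage over number treated.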
# J774 = experiment: Antiinflammatory activity in mouse J774 cells assessed as inhibition of LPS-induced NO production at 100 uM after 6 hrs by Griess assay; type: functional, cell-based
# Procedure, shortened: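 J774 murine macrophages grown in DMEM with 10% FBS and 2 mM glutamine at 37 °C, 5% CO2. Cells plated at 2.5 × 10⁵/mL, left to adhere overnight, and the medium refreshed. Compound added together with LPS. Supernatants taken after 6 h; nitrite measured with Griess reagent (10 min) as absorbance at 540 nm, with fresh medium as blank.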
# Rattus norvegicus [12] = experiment: Antiinflammatory activity in Wistar rat assessed as inhibition of carrageenan-induced paw oedema at 3.12 mg/kg, po administered 1 hr prior to carrageenan challenge; type: functional; procedure, shortened: as §1
# Rattus norvegicus [13] = experiment: Antiinflammatory activity in Wistar rat assessed as inhibition of carrageenan-induced paw oedema at 1.6 mg/kg, po administered 1 hr prior to carrageenan challenge; type: functional; procedure, shortened: as §1
# Rattus norvegicus [14] = experiment: Antiinflammatory activity in Wistar rat assessed as inhibition of carrageenan-induced paw oedema at 0.8 mg/kg, po administered 1 hr prior to carrageenan challenge; type: functional; procedure, shortened: as §1
# Mus musculus [15] = experiment: Antinociceptive activity in Swiss mouse assessed as inhibition of acetic acid-induced writhing at 25 mg/kg, po administered 1 hr prior to acetic acid challenge measured for 30 mins; type: functional; procedure, shortened: as §2
# Mus musculus [16] = experiment: Sedative activity in Swiss mouse assessed as inhibition of spontaneous locomotor activity at 100 mg/kg, po measured for 30 mins by open-field test; type: organism-based; design: dose 100 mg/kg, route oral; conditions: in vivo, 0.5 h
# Procedure, shortened: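 Swiss mice (25-35 g, either sex), fasted overnight, given compound orally by gavage suspended in 0.5% methylcellulose; vehicle controls; groups of 8-10. Spontaneous locomotor activity recorded by videocamera with video-tracking as distance (m) travelled in 30 min; Student's t-test vs controls.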
smiles,measurement,setting,value
CCN(CC)C(=O)c1c(NC(C)C)c2cccnc2n2c(CN3CCN(C)CC3)nnc12,inhibition in vivo at 100 mg/kg,Rattus norvegicus [1],13%
same,inhibition in vivo at 100 mg/kg,Mus musculus [2],0%
CCN(CC)C(=O)c1c(N2CCN(C)CC2)c2cccnc2n2c(CN3CCOCC3)nnc12,inhibition in vivo at 100 mg/kg,Rattus norvegicus [1],8%
same,inhibition in vivo at 100 mg/kg,Mus musculus [2],37%
CC(=O)Oc1ccccc1C(=O)O [ASPIRIN],IC50,[3],> 500 µM
same,IC50,[4],45 µM
same,IC50,[5],> 500 µM
CCCNC(=O)c1c(NC(C)C)c2cccnc2n2c(C(C)C)nnc12,inhibition in vivo at 25 mg/kg,Rattus norvegicus [6],70%
same,inhibition in vivo at 6.25 mg/kg,Rattus norvegicus [7],19%
same,inhibition in vivo at 100 mg/kg,Rattus norvegicus [1],72%
same,inhibition in vivo at 50 mg/kg,Mus musculus [8],0%
same,inhibition in vivo at 100 mg/kg,Mus musculus [2],0%
same,inhibition in vivo at 50 mg/kg,Rattus norvegicus [9],63%
same,inhibition in vivo at 12.5 mg/kg,Rattus norvegicus [10],44%
CCNC(=O)c1c(NC(C)C)c2cccnc2n2c(C(C)C)nnc12,Activity,Rattus norvegicus [11],Non-toxic
same,inhibition,J774,inactive
same,inhibition in vivo at 25 mg/kg,Rattus norvegicus [6],57%
same,IC50,[3],281 µM
same,inhibition in vivo at 3.12 mg/kg,Rattus norvegicus [12],31%
same,IC50,[4],24 µM
same,inhibition in vivo at 6.25 mg/kg,Rattus norvegicus [7],40%
same,inhibition in vivo at 1.6 mg/kg,Rattus norvegicus [13],31%
same,IC50,[5],89 µM
same,inhibition in vivo at 0.8 mg/kg,Rattus norvegicus [14],0%
same,inhibition in vivo at 100 mg/kg,Rattus norvegicus [1],80%
same,inhibition in vivo at 50 mg/kg,Mus musculus [8],64%
same,inhibition in vivo at 25 mg/kg,Mus musculus [15],15%
same,inhibition in vivo at 100 mg/kg,Mus musculus [2],66%
same,inhibition in vivo at 50 mg/kg,Rattus norvegicus [9],72%
same,Activity,Mus musculus [16],Toxic
same,inhibition in vivo at 12.5 mg/kg,Rattus norvegicus [10],54%
CCN(CC)C(=O)c1c(NCC(C)C)c2cccnc2n2c(=O)cc(C)nc12,inhibition in vivo at 100 mg/kg,Rattus norvegicus [1],15%
same,inhibition in vivo at 50 mg/kg,Mus musculus [8],54%
same,inhibition in vivo at 25 mg/kg,Mus musculus [15],0%
same,inhibition in vivo at 100 mg/kg,Mus musculus [2],71%
CCN(CC)C(=O)c1c(N2CCN(C)CC2)c2cccnc2n2c(CN3CCN(C)CC3)nnc12,inhibition in vivo at 100 mg/kg,Rattus norvegicus [1],0%
same,inhibition in vivo at 100 mg/kg,Mus musculus [2],0%
CC(C)NC(=O)c1c(NC(C)C)c2cccnc2n2c(C(C)C)nnc12,inhibition in vivo at 25 mg/kg,Rattus norvegicus [6],9%
same,inhibition in vivo at 100 mg/kg,Rattus norvegicus [1],34%
same,inhibition in vivo at 100 mg/kg,Mus musculus [2],0%
same,inhibition in vivo at 50 mg/kg,Rattus norvegicus [9],33%
